Data taken from ChEMBL document CHEMBL3997800, “Discovery of Multitarget Agents Active as Broad-Spectrum Antivirals and Correctors of Cystic Fibrosis Transmembrane Conductance Regulator for Associated Pulmonary Diseases” (J Med Chem, 2017).
pEC50, pIC50: −log10 of the molar value. The source made the active and inactive calls. The rule behind the calls is not given here.

How the values were obtained:
Enterovirus A71 [1] = experiment: Antiviral activity against Enterovirus 71 11316 clinical isolates incubated for 2 to 3 days; type: functional; details: Enterovirus A
Echovirus E11 = experiment: Antiviral activity against Echovirus 11 after 2 to 3 days; type: functional; details: Enterovirus B
Enterovirus A71 [2] = experiment: Antiviral activity against Enterovirus 71 H08300 461#812 clinical isolates incubated for 2 to 3 days; type: functional; details: Enterovirus A
[3] = Inhibition of full length recombinant His6-tagged PI4K3beta (unknown origin) expressed in Sf9 insect cells using PI : PS as substrate in presence of [gamma-33P]-ATP by scintillation counting method; parameters: species or system Homo sapiens; details: read-out: IC50
[4] = molecular target: Tyrosine-protein kinase ABL1 (Homo sapiens) (UniProt P00519); experiment: Inhibition of full length ABL (unknown origin) assessed as residual activity at 100 uM by ADP-Glo bioluminescence assay relative to control relative to control
Summary of the method: (§1)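 Kinase reactions followed manufacturer's instructions with 10-50 ng enzyme, in 10 µL for 10 min at 30 °C; NP-40 or BSA added for some kinases. Compound at 100 µM. Residual activity is the mean of two independent replicates.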

[5] = molecular target: Glycogen synthase kinase-3 beta (Homo sapiens) (UniProt P49841); experiment: Inhibition of full-length recombinant human N-terminal GST-tagged GSK3beta expressed in baculovirus infected sf9 cells assessed as residual activity at 100 uM using YRRAAVPPSPSLSRHSSPHQ(pS)EDEEE as substrate by ADP-Glo bioluminescence assay relative to control relative to control
Summary of the method: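 Kinase run per the manufacturer's instructions with 10–50 ng enzyme in 10 μL at 30 °C for 10 min. NP-40 or BSA was added for some kinases. Compound was tested at 100 μM, with activity given as % residual. Values are the mean of two independent replicates.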

Enterovirus A71 [6] = experiment: Antiviral activity against Enterovirus 71 TW/70902/08 clinical isolates incubated for 2 to 3 days; type: functional; details: Enterovirus A
[7] = (§2) Inhibition of full length recombinant His6-tagged PI4K3alpha (unknown origin) expressed in Sf9 insect cells assessed as residual activity at 100 uM using PI : PS as substrate in presence of [gamma-33P]-ATP by scintillation counting method relative to control; details: Homo sapiens
[8] = molecular target: Focal adhesion kinase 1 (Homo sapiens) (UniProt Q05397); experiment: Inhibition of […] recombinant human FAK (393 to 698 residues) expressed in baculovirus infected sf9 cells assessed as residual activity at 100 uM using poly(Glu,Tyr)4:1 as substrate by ADP-Glo bioluminescence assay relative to control relative to control; summary of the method: as §1
[9] = system: Cystic fibrosis transmembrane conductance regulator (Homo sapiens), P13569 [F508del]; experiment: Corrector activity at CFTR F508 deletion mutant (unknown origin) expressed in HEK293 cells assessed as increase in steady-state level of F508 deletion mutant at plasma membrane at 10 uM preincubated for 24 hrs followed by compound washout by pHTomato dye based fluorescence imaging method; type: cell-based
Summary of the method: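 HEK293 cells were transiently transfected (Lipofectamine 2000) with F508del-CFTR-pHTomato plus co-expressed soluble eGFP, then kept 24 h at 37 °C. Next, 24 h at 30 °C with 10 μM drug. Imaging in pH 7.4 HEPES buffer, then extracellular pH shifted to ~6.5 (MES) and ~8.8 (Tris). The eGFP-normalized fluorescence rise (ΔF) estimates membrane CFTR.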

[10] = Selectivity index, ratio of CC50 for human RD cells assessed as change in cell morphology to EC50 for Enterovirus 71; type: toxicity; details: read-out: Ratio CC50/EC50
Summary of the method: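 SI is CC50/EC50. CC50 is from microscopically detected morphology change in uninfected RD cells and EC50 from the EV71 CPE-reduction assay in RD cells.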

[11] = Cytotoxicity against human RD cells assessed as change in cell morphology by microscopic method; type: cell-based
Summary of the method: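 Uninfected, compound-treated RD cells were inspected by microscope. CC50 was taken from microscopically detectable alteration of cell morphology.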

[12] = molecular target: CDK2/Cyclin A2 (Homo sapiens) (UniProt P24941+P20248); experiment: Inhibition of full-length recombinant human N-terminal GST-tagged CDK2/cyclin A2 expressed in baculovirus infected sf9 cells assessed as residual activity at 100 uM using histone H1 as substrate by ADP-Glo bioluminescence assay relative to control relative to control; summary of the method: as §1
[13] = molecular target: PI3-kinase p110-alpha/p85-alpha (Homo sapiens) (UniProt P27986+P42336); experiment: as §2, with “recombinant human N-terminal” for “recombinant”, “PI3Kalpha (1 to 1068 residues)/full length human N-terminal myc-tagged P85alpha (1 to 724 residues)” for “PI4K3alpha (unknown origin)”
[14] = molecular target: Tyrosine-protein kinase HCK (Homo sapiens) (UniProt P08631); experiment: Inhibition of full-length recombinant human HCK assessed as residual activity at 100 uM using poly(Glu,Tyr)4:1 as substrate by ADP-Glo bioluminescence assay relative to control relative to control; summary of the method: as §1
rhinovirus B14 = experiment: Antiviral activity against Rhinovirus 14 after 2 to 3 days by cell based MTS assay; type: functional; details: Rhinovirus B; read-out: EC50
[15] = system: Cystic fibrosis transmembrane conductance regulator (Homo sapiens), P13569 [F508del]; experiment: Potentiator activity at CFTR F508 deletion mutant (unknown origin) expressed in HEK293 cells assessed as increase in aninon permeability at 10 uM […] by YFP probe based imaging method; type: cell-based
[16] = molecular target: Serine/threonine-protein kinase pim-1 (Homo sapiens) (UniProt P11309); experiment: Inhibition of recombinant human N-terminal GST-tagged pim1 expressed in baculovirus infected sf9 cells assessed as residual activity using KRRRLASLR as substrate at 100 uM by ADP-Glo bioluminescence assay relative to control relative to control; summary of the method: as §1
[17] = molecular target: Proto-oncogene tyrosine-protein kinase Src (Homo sapiens) (UniProt P12931); experiment: Inhibition of full-length recombinant human N-terminal GST-tagged SRC expressed in Escherichia coli assessed as residual activity at 100 uM using KVEKIGEGTYGVVYK-amide as substrate by ADP-Glo bioluminescence assay relative to control relative to control; summary of the method: as §1
Poliovirus 1 = experiment: Antiviral activity against Poliovirus 1 after 2 to 3 days by cell based MTS assay; type: functional; details: Enterovirus C
Summary of the method: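 Vero cells seeded at 20 000/well in MEM with 2% FCS. Three 8-step 1:5 dilution series from 100 μM, then virus, then cells; 2–3 days until maximal CPE. Read-out: 5% MTS for 1.5 h at 37°C, absorbance at 498 nm, expressed as % of untreated controls. EC50 taken as the median of 3 dose-response curves.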

[18] = molecular target: Receptor-type tyrosine-protein kinase FLT3 (Homo sapiens) (UniProt P36888); experiment: Inhibition of recombinant human N-terminal GST-tagged FLT3 (571 to 993 residues) expressed in baculovirus infected sf9 cells assessed as residual activity using myelin basic protein as substrate at 100 uM by ADP-Glo bioluminescence assay relative to control relative to control; summary of the method: as §1
Coxsackievirus B3 = experiment: Antiviral activity against Coxsackievirus B3 after 2 to 3 days by cell based MTS assay; type: functional; details: Enterovirus B
Enterovirus A71 [19] = experiment: Antiviral activity against Enterovirus 71 TW/96016/08 clinical isolates incubated for 2 to 3 days; type: functional; details: Enterovirus A

Cystic fibrosis transmembrane conductance regulator (Homo sapiens), P13569 [F508del], sequence (P13569 as listed by the source): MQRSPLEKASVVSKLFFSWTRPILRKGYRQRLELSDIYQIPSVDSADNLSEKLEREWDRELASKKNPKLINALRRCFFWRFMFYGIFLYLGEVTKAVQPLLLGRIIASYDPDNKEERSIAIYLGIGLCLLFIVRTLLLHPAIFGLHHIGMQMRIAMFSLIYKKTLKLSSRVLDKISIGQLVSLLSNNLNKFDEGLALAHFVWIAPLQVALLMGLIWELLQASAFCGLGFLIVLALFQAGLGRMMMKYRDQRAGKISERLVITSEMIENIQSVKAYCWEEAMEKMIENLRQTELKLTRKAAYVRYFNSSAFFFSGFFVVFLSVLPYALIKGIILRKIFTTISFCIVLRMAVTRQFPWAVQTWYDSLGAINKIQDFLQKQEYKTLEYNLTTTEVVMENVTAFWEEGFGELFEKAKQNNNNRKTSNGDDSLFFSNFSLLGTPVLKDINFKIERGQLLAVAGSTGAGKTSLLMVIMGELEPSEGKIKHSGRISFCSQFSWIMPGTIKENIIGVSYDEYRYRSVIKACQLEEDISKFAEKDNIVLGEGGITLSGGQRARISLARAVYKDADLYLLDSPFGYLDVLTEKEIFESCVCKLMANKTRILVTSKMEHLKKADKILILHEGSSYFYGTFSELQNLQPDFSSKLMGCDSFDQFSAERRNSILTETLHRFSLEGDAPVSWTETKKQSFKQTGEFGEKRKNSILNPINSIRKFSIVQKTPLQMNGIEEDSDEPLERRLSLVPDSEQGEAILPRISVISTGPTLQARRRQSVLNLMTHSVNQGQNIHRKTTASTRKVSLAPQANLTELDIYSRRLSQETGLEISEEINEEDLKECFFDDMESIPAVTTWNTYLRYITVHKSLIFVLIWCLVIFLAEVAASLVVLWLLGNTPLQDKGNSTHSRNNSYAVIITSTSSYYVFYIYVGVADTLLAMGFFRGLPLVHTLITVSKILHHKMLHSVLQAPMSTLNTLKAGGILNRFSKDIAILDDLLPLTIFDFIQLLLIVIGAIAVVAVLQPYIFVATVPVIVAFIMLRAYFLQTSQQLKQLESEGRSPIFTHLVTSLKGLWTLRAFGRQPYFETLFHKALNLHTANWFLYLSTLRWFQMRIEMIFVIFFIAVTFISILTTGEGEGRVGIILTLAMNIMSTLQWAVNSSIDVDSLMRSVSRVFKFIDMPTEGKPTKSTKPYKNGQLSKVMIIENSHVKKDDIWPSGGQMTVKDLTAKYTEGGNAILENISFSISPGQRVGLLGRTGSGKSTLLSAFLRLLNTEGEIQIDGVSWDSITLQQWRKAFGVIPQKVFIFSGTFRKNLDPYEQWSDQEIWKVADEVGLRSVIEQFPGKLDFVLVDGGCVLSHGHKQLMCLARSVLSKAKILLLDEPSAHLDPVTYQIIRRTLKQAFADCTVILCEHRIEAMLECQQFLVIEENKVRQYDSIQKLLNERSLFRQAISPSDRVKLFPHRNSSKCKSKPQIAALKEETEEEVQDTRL
Glycogen synthase kinase-3 beta (Homo sapiens), sequence (P49841 whole entry, looked up): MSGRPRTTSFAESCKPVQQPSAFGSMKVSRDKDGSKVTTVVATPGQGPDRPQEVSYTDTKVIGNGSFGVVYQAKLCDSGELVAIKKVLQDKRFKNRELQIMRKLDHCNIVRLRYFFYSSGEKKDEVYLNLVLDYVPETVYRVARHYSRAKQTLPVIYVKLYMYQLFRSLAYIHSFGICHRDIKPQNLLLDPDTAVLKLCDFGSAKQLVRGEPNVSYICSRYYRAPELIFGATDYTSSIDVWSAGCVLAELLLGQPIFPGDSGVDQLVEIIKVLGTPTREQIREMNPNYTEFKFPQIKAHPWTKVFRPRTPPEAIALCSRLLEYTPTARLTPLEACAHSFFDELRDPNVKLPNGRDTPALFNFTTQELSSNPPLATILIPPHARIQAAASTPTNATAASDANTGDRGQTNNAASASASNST
Focal adhesion kinase 1 (Homo sapiens), sequence (Q05397 2-1052 limits assumed): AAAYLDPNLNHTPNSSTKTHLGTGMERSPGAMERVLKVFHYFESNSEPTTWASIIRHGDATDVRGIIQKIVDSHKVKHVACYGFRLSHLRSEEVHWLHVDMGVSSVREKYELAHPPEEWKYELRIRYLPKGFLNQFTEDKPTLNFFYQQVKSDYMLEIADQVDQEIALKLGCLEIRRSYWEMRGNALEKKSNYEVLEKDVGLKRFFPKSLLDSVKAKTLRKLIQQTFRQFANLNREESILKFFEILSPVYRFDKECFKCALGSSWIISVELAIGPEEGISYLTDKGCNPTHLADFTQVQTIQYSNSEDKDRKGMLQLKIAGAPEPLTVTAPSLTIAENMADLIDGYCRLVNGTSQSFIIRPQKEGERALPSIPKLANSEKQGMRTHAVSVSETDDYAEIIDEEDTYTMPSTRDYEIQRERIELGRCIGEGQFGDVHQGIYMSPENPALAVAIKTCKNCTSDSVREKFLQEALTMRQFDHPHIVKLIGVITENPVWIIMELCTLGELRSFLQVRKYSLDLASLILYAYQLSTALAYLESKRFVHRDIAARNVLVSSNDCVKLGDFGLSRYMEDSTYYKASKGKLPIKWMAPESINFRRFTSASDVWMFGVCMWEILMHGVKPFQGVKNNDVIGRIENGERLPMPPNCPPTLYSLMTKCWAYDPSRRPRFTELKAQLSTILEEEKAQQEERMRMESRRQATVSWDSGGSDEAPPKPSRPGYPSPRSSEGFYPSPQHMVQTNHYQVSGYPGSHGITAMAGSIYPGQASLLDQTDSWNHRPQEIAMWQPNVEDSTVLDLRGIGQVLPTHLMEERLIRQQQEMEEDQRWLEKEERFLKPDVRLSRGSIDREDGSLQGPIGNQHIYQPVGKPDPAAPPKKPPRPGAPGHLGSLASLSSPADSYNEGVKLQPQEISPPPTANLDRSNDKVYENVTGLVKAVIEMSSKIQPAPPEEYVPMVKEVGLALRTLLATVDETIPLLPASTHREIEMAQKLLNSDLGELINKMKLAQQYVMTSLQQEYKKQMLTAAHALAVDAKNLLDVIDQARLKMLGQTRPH
Tyrosine-protein kinase ABL1 (Homo sapiens), sequence (P00519 whole entry): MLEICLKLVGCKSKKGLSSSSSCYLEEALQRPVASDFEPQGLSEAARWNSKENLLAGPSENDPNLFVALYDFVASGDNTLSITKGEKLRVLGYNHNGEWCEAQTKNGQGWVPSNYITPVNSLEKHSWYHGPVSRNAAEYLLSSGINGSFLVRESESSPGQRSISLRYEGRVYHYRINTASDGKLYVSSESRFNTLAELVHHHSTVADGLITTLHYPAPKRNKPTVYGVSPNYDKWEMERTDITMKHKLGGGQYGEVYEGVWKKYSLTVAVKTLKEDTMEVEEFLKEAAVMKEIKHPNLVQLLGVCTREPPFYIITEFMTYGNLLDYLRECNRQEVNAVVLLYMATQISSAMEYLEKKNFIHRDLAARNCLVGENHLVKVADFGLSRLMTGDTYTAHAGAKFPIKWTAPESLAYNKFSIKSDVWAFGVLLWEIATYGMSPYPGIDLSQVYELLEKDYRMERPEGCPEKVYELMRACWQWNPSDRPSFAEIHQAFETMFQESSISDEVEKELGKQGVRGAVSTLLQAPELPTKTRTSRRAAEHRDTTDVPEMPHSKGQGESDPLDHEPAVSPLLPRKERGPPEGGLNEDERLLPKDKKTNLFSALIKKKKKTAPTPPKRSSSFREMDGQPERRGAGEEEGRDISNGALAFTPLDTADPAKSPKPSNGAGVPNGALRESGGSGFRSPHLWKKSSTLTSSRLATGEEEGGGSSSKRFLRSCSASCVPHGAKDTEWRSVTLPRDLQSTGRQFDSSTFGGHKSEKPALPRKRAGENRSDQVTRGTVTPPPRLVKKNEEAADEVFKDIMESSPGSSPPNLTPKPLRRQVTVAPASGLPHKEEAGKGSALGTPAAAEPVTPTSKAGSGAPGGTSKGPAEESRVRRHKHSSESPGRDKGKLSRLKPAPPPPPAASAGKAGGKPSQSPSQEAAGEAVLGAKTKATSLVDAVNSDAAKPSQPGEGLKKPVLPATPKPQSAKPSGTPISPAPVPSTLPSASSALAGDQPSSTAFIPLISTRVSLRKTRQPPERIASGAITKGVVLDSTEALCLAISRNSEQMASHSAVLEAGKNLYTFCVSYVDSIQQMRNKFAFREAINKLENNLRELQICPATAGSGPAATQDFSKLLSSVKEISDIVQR
Receptor-type tyrosine-protein kinase FLT3 (Homo sapiens), sequence (P36888 whole entry, the tested form may be a part): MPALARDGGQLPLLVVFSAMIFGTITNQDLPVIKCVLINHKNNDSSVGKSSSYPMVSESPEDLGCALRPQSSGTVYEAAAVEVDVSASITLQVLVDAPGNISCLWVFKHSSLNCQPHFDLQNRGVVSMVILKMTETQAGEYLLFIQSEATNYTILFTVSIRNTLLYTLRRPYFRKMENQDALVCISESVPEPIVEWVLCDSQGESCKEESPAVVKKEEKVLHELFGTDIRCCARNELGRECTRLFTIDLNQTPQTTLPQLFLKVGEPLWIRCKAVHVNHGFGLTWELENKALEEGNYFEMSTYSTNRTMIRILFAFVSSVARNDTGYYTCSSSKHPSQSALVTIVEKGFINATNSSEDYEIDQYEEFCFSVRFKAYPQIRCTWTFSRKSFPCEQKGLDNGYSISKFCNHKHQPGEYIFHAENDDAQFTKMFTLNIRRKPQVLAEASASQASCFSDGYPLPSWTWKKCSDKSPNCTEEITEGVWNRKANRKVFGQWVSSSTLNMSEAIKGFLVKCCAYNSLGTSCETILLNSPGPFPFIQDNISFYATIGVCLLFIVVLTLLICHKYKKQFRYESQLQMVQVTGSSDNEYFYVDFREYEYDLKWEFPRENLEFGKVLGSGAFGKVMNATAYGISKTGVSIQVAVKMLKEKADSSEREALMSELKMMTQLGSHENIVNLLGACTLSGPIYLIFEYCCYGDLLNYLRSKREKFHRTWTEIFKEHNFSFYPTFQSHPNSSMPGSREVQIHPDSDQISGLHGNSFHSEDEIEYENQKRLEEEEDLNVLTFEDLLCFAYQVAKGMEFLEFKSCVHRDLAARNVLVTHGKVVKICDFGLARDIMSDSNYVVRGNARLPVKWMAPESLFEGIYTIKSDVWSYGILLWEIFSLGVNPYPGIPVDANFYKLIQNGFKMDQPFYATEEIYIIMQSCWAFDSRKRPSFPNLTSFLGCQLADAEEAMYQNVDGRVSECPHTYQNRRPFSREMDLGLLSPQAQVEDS

CC(=O)c1cccc(Nc2nc(-c3sc(NC(=O)OC(C)(C)C)nc3C)cs2)c1
pEC50 (Enterovirus A71 [1]): > 5.86 | pEC50 (Echovirus E11): 5.53 | pEC50 (Enterovirus A71 [2]): 6.01 | pIC50 [3]: 5.33 | Activity [4]: 53% | Activity [5]: 79% | pEC50 (Enterovirus A71 [6]): 5.45 | Activity [7]: 69% | Activity [8]: 82% | Activity [9]: Active | selectivity ratio [10]: 71.1 | CC50 [11]: 101 µM | Activity [12]: 62% | Activity [13]: 64% | Activity [14]: 100% | pEC50 (rhinovirus B14): < 3.63 | Activity [15]: inactive | Activity [16]: 70% | Activity [17]: 32% | pEC50 (Poliovirus 1): 4.88 | Activity [18]: 59% | pEC50 (Coxsackievirus B3): 5.56 | pEC50 (Enterovirus A71 [19]): 4.68
